Test results reported in ChEMBL document CHEMBL3286131, “Design, synthesis and systematic evaluation of cytotoxic 3-heteroarylisoquinolinamines as topoisomerases inhibitors” (Eur J Med Chem, 2014).
pIC50: −log10 of the molar value. Where “and” joins values, the source holds several entries; their conditions need not be identical. Equal values may be shown once.

Experiments:
[1] = Cytotoxicity against human MCF10A cells after 2 days; assay type: cell-based, MCF-10A
Procedure, shortened: (§1)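 Cells seeded at 2-4 × 10^4 per well in medium with 10% FBS and incubated overnight at 37 °C, 5% CO2. Graded compound concentrations added on day 2. CCK-8 reagent added on day 4 for a further 4 h, absorbance read at 450 nm. IC50 from a four-parameter logistic fit; mean ± S.D. of three experiments run in triplicate.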

T47D = test: Cytotoxicity against human T47D cells after 2 days; assay type: functional, cell-based; procedure, shortened: as §1
DU-145 = test: Cytotoxicity against human DU145 cells after 2 days; assay type: functional, cell-based; procedure, shortened: as §1
[2] = Cytotoxicity against human HCT15 cells after 2 days; assay type: functional, cell-based, HCT-15; procedure, shortened: as §1
[3] = target: DNA topoisomerase 2-alpha (Homo sapiens) (UniProt P11388); test: Inhibition of human DNA topoisomerase-2a-mediated relaxation of supercoiled DNA pBR322 at 100 uM after 4 hrs using ethidium bromide staining by agarose gel electrophoresis analysis
Procedure, shortened: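 Supercoiled pBR322 (200 ng) incubated with human topo IIα (1 unit) ± compound for 30 min at 30 °C. Buffer: 10 mM Tris-HCl pH 7.9, 50 mM NaCl, 50 mM KCl, 5 mM MgCl2, 1 mM EDTA, 1 mM ATP, BSA. Stopped with EDTA. 1% agarose gel run at 25 V for 4 h in TAE, ethidium bromide stain, supercoiled DNA quantified by UV imaging.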

[4] = target: T1, DNA topoisomerase 1 (Homo sapiens) (UniProt P11387); test: Inhibition of recombinant human DNA topoisomerase-1-mediated relaxation of supercoiled DNA pBR322 at 100 uM after 7 hrs using ethidium bromide staining by agarose gel electrophoresis analysis
T1 sequence (whole entry): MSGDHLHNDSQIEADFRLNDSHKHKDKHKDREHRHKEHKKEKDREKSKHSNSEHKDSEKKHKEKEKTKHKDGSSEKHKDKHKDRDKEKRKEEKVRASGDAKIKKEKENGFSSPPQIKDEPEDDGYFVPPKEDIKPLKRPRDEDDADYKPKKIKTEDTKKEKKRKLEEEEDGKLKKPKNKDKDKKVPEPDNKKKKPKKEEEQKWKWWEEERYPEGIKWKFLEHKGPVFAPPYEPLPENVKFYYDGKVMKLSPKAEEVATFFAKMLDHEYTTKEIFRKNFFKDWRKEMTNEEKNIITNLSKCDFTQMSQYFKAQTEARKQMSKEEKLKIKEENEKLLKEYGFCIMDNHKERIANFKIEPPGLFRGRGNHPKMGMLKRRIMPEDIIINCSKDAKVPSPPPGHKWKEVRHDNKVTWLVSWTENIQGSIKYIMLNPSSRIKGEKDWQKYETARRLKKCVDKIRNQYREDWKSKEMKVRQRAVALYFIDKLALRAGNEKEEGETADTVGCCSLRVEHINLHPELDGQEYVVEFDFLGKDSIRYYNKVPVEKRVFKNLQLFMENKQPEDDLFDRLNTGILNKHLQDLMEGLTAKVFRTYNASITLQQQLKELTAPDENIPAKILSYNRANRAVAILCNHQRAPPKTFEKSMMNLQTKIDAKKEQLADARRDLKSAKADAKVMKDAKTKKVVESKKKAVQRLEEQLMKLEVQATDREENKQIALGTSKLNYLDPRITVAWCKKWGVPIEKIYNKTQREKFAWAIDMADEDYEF
Procedure, shortened: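 pBR322 (100 ng) incubated with recombinant human topo I (0.4 units) ± compound for 30 min at 37 °C. Buffer: 10 mM Tris-HCl pH 7.9, 150 mM NaCl, 0.1% BSA, 1 mM spermidine, 5% glycerol. Quenched with sarcosyl stop solution. 1% agarose gel run at 15 V for 7 h in TAE, ethidium bromide stain, supercoiled DNA quantified under UV.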

DNA topoisomerase 2-alpha (Homo sapiens), sequence (P11388 whole entry): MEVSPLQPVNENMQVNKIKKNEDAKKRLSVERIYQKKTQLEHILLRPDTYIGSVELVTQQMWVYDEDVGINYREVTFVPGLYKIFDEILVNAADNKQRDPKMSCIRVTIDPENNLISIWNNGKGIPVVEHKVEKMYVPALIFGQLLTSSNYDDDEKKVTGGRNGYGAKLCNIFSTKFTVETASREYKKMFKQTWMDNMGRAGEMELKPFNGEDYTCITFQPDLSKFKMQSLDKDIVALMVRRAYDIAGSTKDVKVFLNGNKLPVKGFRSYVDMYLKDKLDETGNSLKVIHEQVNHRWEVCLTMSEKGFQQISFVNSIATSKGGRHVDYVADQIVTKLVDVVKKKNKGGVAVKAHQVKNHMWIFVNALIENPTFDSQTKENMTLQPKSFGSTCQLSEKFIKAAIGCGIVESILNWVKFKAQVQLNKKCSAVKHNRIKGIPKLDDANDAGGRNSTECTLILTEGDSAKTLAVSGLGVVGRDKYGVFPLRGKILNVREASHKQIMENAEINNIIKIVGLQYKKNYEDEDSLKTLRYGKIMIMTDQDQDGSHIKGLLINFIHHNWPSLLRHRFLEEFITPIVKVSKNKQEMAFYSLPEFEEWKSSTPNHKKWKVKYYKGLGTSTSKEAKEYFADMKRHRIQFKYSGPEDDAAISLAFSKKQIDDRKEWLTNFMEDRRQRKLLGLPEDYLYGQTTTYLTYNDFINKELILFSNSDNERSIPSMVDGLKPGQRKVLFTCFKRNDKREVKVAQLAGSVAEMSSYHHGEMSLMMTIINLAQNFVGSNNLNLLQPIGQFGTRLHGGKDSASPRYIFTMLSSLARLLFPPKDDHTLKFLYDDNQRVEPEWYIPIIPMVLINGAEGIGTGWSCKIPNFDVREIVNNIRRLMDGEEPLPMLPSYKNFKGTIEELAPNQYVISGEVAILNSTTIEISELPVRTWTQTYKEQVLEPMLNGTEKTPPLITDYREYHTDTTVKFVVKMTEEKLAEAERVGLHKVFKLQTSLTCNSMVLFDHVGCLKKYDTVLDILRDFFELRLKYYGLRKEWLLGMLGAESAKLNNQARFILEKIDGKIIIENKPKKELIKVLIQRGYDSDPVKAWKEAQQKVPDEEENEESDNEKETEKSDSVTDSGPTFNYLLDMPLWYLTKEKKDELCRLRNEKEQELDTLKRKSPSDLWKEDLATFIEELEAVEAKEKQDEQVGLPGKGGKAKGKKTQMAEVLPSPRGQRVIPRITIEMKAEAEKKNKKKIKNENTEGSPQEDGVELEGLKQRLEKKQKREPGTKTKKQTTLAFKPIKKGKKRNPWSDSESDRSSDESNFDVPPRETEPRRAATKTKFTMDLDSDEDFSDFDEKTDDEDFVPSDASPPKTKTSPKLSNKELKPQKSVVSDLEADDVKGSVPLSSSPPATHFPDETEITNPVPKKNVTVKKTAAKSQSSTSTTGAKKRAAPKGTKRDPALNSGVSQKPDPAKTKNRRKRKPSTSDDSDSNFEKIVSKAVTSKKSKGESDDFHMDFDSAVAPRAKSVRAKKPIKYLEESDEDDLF

| Compound | pIC50 ([1]; mcf-10a) | pIC50 (T47D; t47d) | pIC50 (DU-145; du-145) | pIC50 ([2]; hct-15) | pIC50 (T47D; Homo sapiens, T47D, 48 h) | pIC50 (DU-145; Homo sapiens, DU-145, 48 h) | pIC50 ([2]; Homo sapiens, HCT-15, 48 h) | inhibition [3] | inhibition [4] | pIC50 ([1]; Homo sapiens, MCF-10A, 48 h) |
| --- | --- | --- | --- | --- | --- | --- | --- | --- | --- | --- |
| Cc1ccc2cc(-c3cccs3)nc(N3CCOCC3)c2c1 [listing 1 of 2 here] | 4.31 | 5.12 | 4.32 | 5.02 |  |  |  |  |  |  |
| Cc1ccc2c(N3CCOCC3)nc(-c3cccs3)cc2c1 [listing 1 of 2 here] | < 4.30 |  |  |  | 5.17 | < 4.30 | 5.12 |  |  |  |
| CN1CCN(c2nc(-c3cccs3)cc3ccccc23)CC1 [listing 1 of 3 here] |  |  |  |  |  |  |  | 0% | 80.8% and 97.5% |  |
| Cc1ccc2c(N3CCCCC3)nc(-c3cccs3)cc2c1 [listing 1 of 2 here] |  | 5.59 |  | 5.26 |  | < 4.30 |  |  |  | < 4.30 |
| Cc1ccc2c(N3CCN(C)CC3)nc(-c3cccs3)cc2c1 [listing 1 of 3 here] |  |  |  |  |  |  |  | 0% | 5.1% and 11.2% |  |
| c1csc(-c2cc3ccccc3c(N3CCCCC3)n2)c1 [listing 1 of 2 here] |  | 5.14 |  | 5.98 |  |  |  |  |  |  |
| CCN1CCN(c2nc(-c3cccs3)cc3cc(C)ccc23)CC1 [listing 1 of 2 here] |  |  |  |  |  |  |  | 0% | 0% |  |
| c1csc(-c2cc3ccccc3c(N3CCCCC3)n2)c1 [listing 2 of 2 here] |  | 5.49 |  | 5.44 |  | < 4.30 |  |  |  | < 4.30 |
| Cc1ccc2cc(-c3cccs3)nc(N3CCCCC3)c2c1 [listing 1 of 2 here] |  | 5.52 |  | 6.05 |  |  |  |  |  |  |
| Cc1ccc2c(N3CCN(C)CC3)nc(-c3cccs3)cc2c1 [listing 2 of 3 here] |  |  |  | 5.36 | 5.03 | 4.48 |  |  |  | 4.88 |
| CCN1CCN(c2nc(-c3cccs3)cc3ccccc23)CC1 |  |  |  |  |  |  |  | 3.2% and 9.1% | 2.6% and 15% |  |
| c1csc(-c2cc3ccccc3c(N3CCOCC3)n2)c1 [listing 1 of 2 here] |  | 4.61 | < 4.30 | 4.67 |  |  |  |  |  | < 4.30 |
| COc1cc([C@@H]2c3cc4c(cc3[C@@H](O[C@@H]3O[C@@H]5CO[C@@H](C)O[C@H]5[C@H](O)[C@H]3O)[C@H]3COC(=O)[C@H]23)OCO4)cc(OC)c1O [ETOPOSIDE] |  |  |  |  | 5.59 |  | 5.02 |  |  | 4.91 |
| COc1cccc2c1C(=O)c1c(O)c3c(c(O)c1C2=O)C[C@@](O)(C(=O)CO)C[C@@H]3O[C@H]1C[C@H](N)[C@H](O)[C@H](C)O1 [DOXORUBICIN] |  |  |  |  | 6.08 | 5.31 |  |  |  | 6.03 |
| Cc1ccc2cc(-c3cccs3)nc(N3CCN(C)CC3)c2c1 [listing 1 of 2 here] |  | 5.71 |  | 5.79 |  | 4.79 |  |  |  | 4.94 |
| CCN1CCN(c2nc(-c3cccs3)cc3ccc(C)cc23)CC1 [listing 1 of 2 here] |  |  | 4.51 | 5.11 | 5.55 |  |  |  |  | 4.37 |
| c1csc(-c2cc3ccccc3c(N3CCOCC3)n2)c1 [listing 2 of 2 here] |  |  |  |  | 4.83 | 4.33 | 4.83 |  |  |  |
| Cc1ccc2cc(-c3cccs3)nc(N3CCCN(C)CC3)c2c1 |  |  |  |  | 5.88 | 4.83 | 5.82 | 8% | 18.3% | 4.69 |
| Cc1ccc2cc(-c3cccs3)nc(N3CCOCC3)c2c1 [listing 2 of 2 here] |  |  |  |  | 5.20 | 4.32 | 5.12 |  |  | 4.45 |
| Cc1ccc2cc(-c3cccs3)nc(N3CCCCC3)c2c1 [listing 2 of 2 here] |  | 5.13 |  | 5.43 |  | < 4.30 |  |  |  | < 4.30 |
| Cc1ccc2cc(-c3cccs3)nc(N3CCN(C)CC3)c2c1 [listing 2 of 2 here] | 4.68 |  | 4.61 |  | 5.99 |  | 5.98 |  |  |  |
| Cc1ccc2c(N3CCCCC3)nc(-c3cccs3)cc2c1 [listing 2 of 2 here] |  | 5.10 |  | 5.73 |  |  |  |  |  |  |
| CC[C@@]1(O)C(=O)OCc2c1cc1n(c2=O)Cc2cc3ccccc3nc2-1 [CAMPTOTHECIN] |  |  |  |  | 6.55 | 5.40 | 5.00 |  |  | 6.57 |
| CN1CCN(c2nc(-c3cccs3)cc3ccccc23)CC1 [listing 2 of 3 here] | 4.41 | 4.79 | 4.35 | 5.10 |  |  |  |  |  |  |
| CCN1CCN(c2nc(-c3cccs3)cc3cc(C)ccc23)CC1 [listing 2 of 2 here] |  | 4.75 | 4.66 | 5.36 |  |  |  |  |  | 4.54 |
| Cc1ccc2c(N3CCN(C)CC3)nc(-c3cccs3)cc2c1 [listing 3 of 3 here] | 4.83 | 4.74 | 4.40 |  |  |  | 5.50 |  |  |  |
| Cc1ccc2c(N3CCOCC3)nc(-c3cccs3)cc2c1 [listing 2 of 2 here] |  | 5.10 |  | 5.11 |  |  |  |  |  | 4.31 |
| CCN1CCN(c2nc(-c3cccs3)cc3ccc(C)cc23)CC1 [listing 2 of 2 here] | 4.37 | 5.38 |  | 5.44 |  | 4.53 |  |  |  |  |
| CN1CCN(c2nc(-c3cccs3)cc3ccccc23)CC1 [listing 3 of 3 here] | 4.74 |  |  | 5.61 | 4.81 | 4.40 |  |  |  |  |
| Cc1cccc2c(N=[N+]=[N-])nc(-c3cccs3)cc12 |  |  |  |  | < 4.30 | < 4.30 | < 4.30 | 4.8% | 2.1% | < 4.30 |
